What was measured:
[1] = biological target: T1, Tyrosine-protein phosphatase non-receptor type 1 (Homo sapiens) (UniProt P18031); test: Inhibition of PTP1B (unknown origin) assessed as inhibition rate at 100 uM
T1 sequence (whole entry): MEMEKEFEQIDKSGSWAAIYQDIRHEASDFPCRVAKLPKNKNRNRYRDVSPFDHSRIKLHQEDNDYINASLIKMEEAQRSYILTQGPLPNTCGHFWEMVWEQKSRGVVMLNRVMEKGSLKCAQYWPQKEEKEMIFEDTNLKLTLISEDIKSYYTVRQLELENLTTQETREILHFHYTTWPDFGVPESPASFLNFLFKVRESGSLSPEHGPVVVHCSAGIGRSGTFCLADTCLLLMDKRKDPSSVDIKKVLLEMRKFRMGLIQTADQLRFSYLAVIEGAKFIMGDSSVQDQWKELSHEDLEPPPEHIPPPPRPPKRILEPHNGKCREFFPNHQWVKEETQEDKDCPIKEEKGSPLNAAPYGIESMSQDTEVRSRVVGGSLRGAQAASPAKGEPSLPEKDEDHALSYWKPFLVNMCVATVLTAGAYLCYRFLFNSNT
Outline: (§1)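 PTP1B enzymatic assay with RK-682 as the positive control. For the single-point screen, compounds were tested at a final 100 µM. For dose–response, inhibition was measured over a range of compound concentrations, and IC50 was obtained by regression analysis.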

[2] = species: Homo sapiens; test: Ratio of inhibition rate for PTP1B (unknown origin) at 75 uM to inhibition rate for TCPTP (unknown origin) at 75 uM
[3] = species: Homo sapiens; test: Ratio of inhibition rate for PTP1B (unknown origin) at 75 uM to inhibition rate for VHR (unknown origin) at 75 uM
[4] = species: Homo sapiens; test: Ratio of inhibition rate for PTP1B (unknown origin) at 75 uM to inhibition rate for SHP1 (unknown origin) at 75 uM
[5] = species: Homo sapiens; test: Ratio of inhibition rate for PTP1B (unknown origin) at 75 uM to inhibition rate for SHP2 (unknown origin) at 75 uM
[6] = tested on: HepG2; test: Induction of Akt phosphorylation in insulin-stimulated human HepG2 cells assessed as pAkt/Akt ratio at 50 uM after 5 mins by western blotting analysis relative to control; assay type: functional
Outline: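 HepG2 cells were treated with compound at 50 µM, then stimulated with insulin. pAkt was assessed by western blotting at 0 and 5 min after insulin. DMSO served as the negative control and sodium orthovanadate (200 µM) as the positive control. Values are expressed relative to control.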

[7] = biological target: T2, Tyrosine-protein phosphatase non-receptor type 1 (Homo sapiens, UniProt P18031); test: Inhibition of PTP1B (unknown origin); outline: as §1
T2 sequence (P18031 whole entry): T1 sequence (whole entry)

[8] = biological target: T2, Tyrosine-protein phosphatase non-receptor type 1; test: Non-competitive inhibition of PTP1B (unknown origin) assessed as hydrolysis of para-nitrophenylphosphate by Lineweaver-Burk plot
Outline: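 Kinetic study of PTP1B varying both compound and p-nitrophenylphosphate substrate concentrations. Mode was read from Lineweaver–Burk plots. Slopes from those plots were replotted against compound concentration (secondary plot), and Ki was calculated from that plot.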

[9] = biological target: T1, Tyrosine-protein phosphatase non-receptor type 1 (Homo sapiens); test: Inhibition of PTP1B (unknown origin) assessed as inhibition rate at 75 uM
[10] = biological target: T3, Tyrosine-protein phosphatase non-receptor type 2 (Homo sapiens) (UniProt P17706); test: Inhibition of TCPTP (unknown origin) assessed as inhibition rate at 75 uM
T3 sequence (whole entry): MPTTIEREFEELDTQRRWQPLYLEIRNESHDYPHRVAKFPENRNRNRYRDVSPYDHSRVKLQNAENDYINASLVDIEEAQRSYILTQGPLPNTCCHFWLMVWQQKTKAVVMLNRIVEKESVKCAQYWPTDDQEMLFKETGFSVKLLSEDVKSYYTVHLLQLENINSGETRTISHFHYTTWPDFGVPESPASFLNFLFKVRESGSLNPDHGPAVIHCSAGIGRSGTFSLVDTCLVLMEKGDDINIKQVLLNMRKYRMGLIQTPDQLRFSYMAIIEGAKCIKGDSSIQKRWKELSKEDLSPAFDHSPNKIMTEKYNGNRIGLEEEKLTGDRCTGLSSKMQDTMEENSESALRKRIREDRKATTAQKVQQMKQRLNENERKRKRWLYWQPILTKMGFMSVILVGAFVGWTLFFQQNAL

[11] = biological target: Dual specificity protein phosphatase 3 (Homo sapiens) (UniProt P51452); test: Inhibition of VHR (unknown origin) assessed as inhibition rate at 75 uM
[12] = biological target: Tyrosine-protein phosphatase non-receptor type 6 (Homo sapiens) (UniProt P29350); test: Inhibition of SHP1 (unknown origin) assessed as inhibition rate at 75 uM
[13] = biological target: T4, Tyrosine-protein phosphatase non-receptor type 11 (Homo sapiens) (UniProt Q06124); test: Inhibition of SHP2 (unknown origin) assessed as inhibition rate at 75 uM
T4 sequence (whole entry): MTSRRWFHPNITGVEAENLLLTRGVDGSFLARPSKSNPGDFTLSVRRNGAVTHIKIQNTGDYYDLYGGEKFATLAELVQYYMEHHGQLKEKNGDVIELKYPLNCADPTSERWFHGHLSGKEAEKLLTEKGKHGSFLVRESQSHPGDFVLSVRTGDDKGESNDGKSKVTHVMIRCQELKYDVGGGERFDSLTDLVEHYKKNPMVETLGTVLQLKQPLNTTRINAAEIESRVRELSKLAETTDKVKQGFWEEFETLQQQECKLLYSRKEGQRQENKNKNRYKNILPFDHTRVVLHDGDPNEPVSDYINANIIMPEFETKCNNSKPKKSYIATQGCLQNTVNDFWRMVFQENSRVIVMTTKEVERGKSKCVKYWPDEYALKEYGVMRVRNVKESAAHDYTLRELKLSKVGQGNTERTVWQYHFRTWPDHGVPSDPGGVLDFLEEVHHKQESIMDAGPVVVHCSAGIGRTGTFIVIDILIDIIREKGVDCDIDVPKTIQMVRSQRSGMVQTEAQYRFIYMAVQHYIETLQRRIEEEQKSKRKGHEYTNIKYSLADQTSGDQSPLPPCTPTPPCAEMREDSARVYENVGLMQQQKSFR

Chain of Tyrosine-protein phosphatase non-receptor type 6 (Homo sapiens) (P29350 whole entry): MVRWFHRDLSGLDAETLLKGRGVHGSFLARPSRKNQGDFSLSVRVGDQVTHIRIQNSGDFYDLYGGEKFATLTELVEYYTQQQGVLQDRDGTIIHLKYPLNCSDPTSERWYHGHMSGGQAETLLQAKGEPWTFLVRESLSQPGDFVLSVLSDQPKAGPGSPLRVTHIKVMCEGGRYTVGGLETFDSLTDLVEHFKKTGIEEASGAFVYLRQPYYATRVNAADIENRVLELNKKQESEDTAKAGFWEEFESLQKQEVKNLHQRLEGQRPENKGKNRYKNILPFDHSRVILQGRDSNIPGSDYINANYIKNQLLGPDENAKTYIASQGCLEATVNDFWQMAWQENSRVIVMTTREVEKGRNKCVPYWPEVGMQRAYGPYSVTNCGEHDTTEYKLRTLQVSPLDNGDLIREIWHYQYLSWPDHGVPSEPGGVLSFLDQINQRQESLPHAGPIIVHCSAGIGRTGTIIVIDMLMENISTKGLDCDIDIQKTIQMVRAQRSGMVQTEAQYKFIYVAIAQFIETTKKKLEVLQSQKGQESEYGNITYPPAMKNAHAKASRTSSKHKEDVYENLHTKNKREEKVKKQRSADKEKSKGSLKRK
Chain of Dual specificity protein phosphatase 3 (Homo sapiens) (P51452 whole entry, looked up): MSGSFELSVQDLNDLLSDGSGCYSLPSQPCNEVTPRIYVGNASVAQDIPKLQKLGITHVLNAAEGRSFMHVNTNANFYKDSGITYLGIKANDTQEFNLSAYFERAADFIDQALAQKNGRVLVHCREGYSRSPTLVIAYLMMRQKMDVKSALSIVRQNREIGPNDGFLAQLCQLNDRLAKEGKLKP

Row | Structure (SMILES) | inhibition [1] [%] | other results
1 | CCc1ncc(OC)c2c1[nH]c1ccccc12 | 16.1 | 
2 | COc1c(O)c(=O)n2c3ccccc3c3cc(=O)n(C)c1c32 | 26.3 | 
3 | O=C(O)c1nccc2c1[nH]c1ccccc12 | 28.5 | 
4 | O=C1NC(=O)c2[nH]c3ccccc3c2C1=O | 80.7 | 
5 | COC(=O)/C=C/C(=O)c1ncc(OC)c2c1[nH]c1c(OC)cccc12 | 21 | 
6 | COc1c(OC)c2nc(O)cc3c4ccccc4n(c1=O)c23 | 81.9 | 
7 | O=c1ccc2nccc3c4ccccc4n1c23 | 15.3 | 
8 | Cc1c2[nH]c3ccccc3c2cc[n+]1[O-] | -3 | 
9 | COc1c(OC(C)=O)c(=O)n2c3ccccc3c3ccnc1c32 | 68.8 | 
10 | OCc1nccc2c1[nH]c1ccccc12 | 17 | 
11 | O=c1ccc2c3c(cc[n+]2[O-])c2ccccc2n13 | 50.9 | 
12 | COc1cnc(C(O)CO)c2[nH]c3ccccc3c12 (configuration not stated) | 10.5 | 
13 | CCn1ccc2c3n(c(=O)c(=O)cc1-3)c1cc(OC)ccc21 | 59.4 | 
14 | CCC1NC(C(=O)c2ccccc2)Cc2c1[nH]c1ccccc21 (configuration not stated) | 4.7 | 
15 | CCc1c2[nH]c3ccccc3c2cc[n+]1[O-] | 4.3 | 
16 | CCCCn1ccc2c3n(c(=O)c(=O)c(OC)c1-3)c1ccccc21 | 11.7 | 
17 | COCCc1ncc(OC)c2c1[nH]c1c(OC)cccc12 | 28.6 | 
18 | COc1cccc2c1[nH]c1c(CCC(OC)C(=O)c3nccc4c3[nH]c3ccccc34)ncc(OC)c12 (configuration not stated) | 44.1 | 
19 | NC(=O)c1nccc2c1[nH]c1ccccc12 | 20.3 | 
20 | CC1NC(C(=O)O)Cc2c1[nH]c1ccccc21 (configuration not stated) | 21.3 | 
21 | COc1c(O)c(=O)n2c3ccccc3c3ccnc1c32 | 42.8 | 
22 | COc1c(OC(C)=O)c(=O)n2c3ccccc3c3cc(OC(C)=O)nc1c32 | 41.7 | 
23 | Oc1nccc2c1[nH]c1ccccc12 | 8.5 | 
24 | O=c1c(O)cc2nccc3c4ccccc4n1c23 | 84.7 | 

Row | Structure (SMILES) | inhibition [1] [%] | other results
25 | CC(C)C1NC(C(=O)O)Cc2c1[nH]c1ccccc21 (configuration not stated) | 11.3 | 
26 | COc1c(OC)c2c3c(cc[n+]2[O-])c2ccccc2n3c1=O | 14.8 | 
27 | COc1cnc(C(C)=O)c2[nH]c3ccccc3c12 | 21.6 | 
28 | CC(=O)c1nccc2c1[nH]c1ccccc12 | 25.1 | 
29 | COc1cc2nccc3c4ccccc4n(c1=O)c23 [5-METHOXYCANTHINONE] |  | Ratio [2]: 1.9; Ratio [3]: 3.3; Ratio [4]: 4; Ratio [5]: 5; pAkt/Akt ratio [6]: 1.3; IC50 [7]: 20.3 µM; Ki [8]: 10.3 µM; inhibition [9]: 91%; inhibition [10]: 48.4%; inhibition [11]: 27.5%; inhibition [12]: 22.8%; inhibition [13]: 18.3%
30 | CCCC1NC(C(=O)OC)Cc2c1[nH]c1ccccc21 (configuration not stated) | 7.9 | 
31 | Cc1nc(C(=O)O)cc2c1[nH]c1ccccc12 | 18.2 | 
32 | COC(=O)c1nccc2c1[nH]c1ccccc12 | 2.9 | 
33 | COc1cccc2c1[nH]c1c(C(=O)CCC(=O)c3ncc(OC)c4c3[nH]c3c(OC)cccc34)ncc(OC)c12 | 43.8 | 
34 | CCn1ccc2c3n(c(=O)c(=O)c(OC)c1-3)c1ccccc21 | 43.6 | 
35 | O=c1c(CO)cc2nccc3c4ccccc4n1c23 | 33.8 | 
36 | COc1cnc(C(OC)OC(C)=O)c2[nH]c3ccccc3c12 (configuration not stated) | 11.6 | 
37 | O=C(O)CCc1nccc2c1[nH]c1ccccc12 | 39.3 | 
38 | CCCC1NC(C(=O)O)Cc2c1[nH]c1ccccc21 (configuration not stated) | 46.9 | 
39 | COCc1nccc2c1[nH]c1ccccc12 | 27.4 | 
40 | CCC1NC(C(=O)O)Cc2c1[nH]c1ccccc21 (configuration not stated) | 20.8 | 
41 | Cc1nccc2c1[nH]c1ccccc12 | 7.7 | 
42 | CCn1ccc2c3n(c(=O)c(=O)cc1-3)c1ccccc21 | 63.4 | 
43 | COc1cnc(C(=O)CC(CO)c2ncc(OC)c3c2[nH]c2ccccc23)c2[nH]c3ccccc3c12 (configuration not stated) | 33 | 
44 | COCc1c2[nH]c3ccccc3c2cc[n+]1[O-] | 59 | 
45 | O=Cc1nccc2c1[nH]c1ccccc12 | 9.8 | 
46 | COc1c2n(C)ccc3c-2n(c(=O)c1=O)c1ccccc31 | 76.6 | 
47 | C=Cc1ncc(OC)c2c3ccccc3n(OC)c12 | 33.5 | 
48 | CCCCn1ccc2c3n(c(=O)c(=O)cc1-3)c1ccccc21 | 42 | 

Row | Structure (SMILES) | inhibition [1] [%] | other results
49 | COC(=O)c1cc2c([nH]c3ccccc32)c(C)n1 | 14.3 | 
50 | COc1c(OC)c2nccc3c4ccccc4n(c1=O)c23 | 26.5 | 
51 | CCc1nc(C(=O)OC)cc2c1[nH]c1ccccc12 | 21.2 | 
52 | COc1ccc2c3ccnc4ccc(=O)n(c2c1)c43 | 34.9 | 
53 | COc1c(OC)c2c3c(cc(=O)n2C)c2ccccc2n3c1=O | 34.4 | 
54 | O=C(O)C1Cc2c([nH]c3ccccc23)CN1 (configuration not stated) | 26 | 
55 | CCc1ncc(OC)c2c1[nH]c1c(O)cccc12 | 27.1 | 
56 | CCc1nccc2c1[nH]c1ccccc12 | 30.2 | 
57 | O=C(O)c1cc2c([nH]c3ccccc32)c(-c2cccc3c2OCO3)n1 | 19.8 | 
58 | Cn1c(=O)cc2c3ccccc3n3c(=O)ccc1c23 | 33.6 | 
59 | COc1c(O)c2nccc3c4cc(O)ccc4n(c1=O)c23 | 30.5 | 
60 | COC(=O)C1Cc2c([nH]c3ccccc23)CN1 (configuration not stated) | 21.3 | 
61 | COc1cnc2ccc(=O)n3c4ccccc4c1c23 | 23.7 | 
62 | O=c1ccc2nccc3c4c(O)cccc4n1c23 | 50.6 | 
63 | COc1cccc2c1[nH]c1c(CCn3ccc4c5n(c(=O)c(=O)cc3-5)c3ccccc43)ncc(OC)c12 | 48.5 | 
64 | COn1c(=O)cc2c3ccccc3n3c(=O)ccc1c23 | 31.2 | 
65 | C=Cc1ncc(OC)c2c1[nH]c1c(OC)cccc12 | 40.3 | 
66 | COc1cnc(CCn2ccc3c4n(c(=O)c(=O)cc2-4)c2ccccc32)c2c1c1ccccc1n2OC | 43.9 | 
67 | CCOC(=O)c1nccc2c1[nH]c1ccccc12 | 26.9 | 
68 | Cc1c2n(C)ccc3c-2n(c(=O)c1=O)c1ccccc31 |  | Ratio [2]: 1.9; Ratio [3]: 3.5; Ratio [4]: 3.8; Ratio [5]: 3.8; IC50 [7]: 24.7 µM; Ki [8]: 19.9 µM; inhibition [9]: 92.1%; inhibition [10]: 49.7%; inhibition [11]: 26.5%; inhibition [12]: 24.4%; inhibition [13]: 23.3%
69 | C(=C\c1nccc2c1[nH]c1ccccc12)/c1ccccc1 | 15 | 
70 | COC(=O)c1cc2c(cn1)[nH]c1ccccc12 | 23 | 
71 | COc1c(O)c2nccc3c4ccccc4n(c1=O)c23 | 55.9 | 

Source: ChEMBL document CHEMBL3400011, “Canthinone alkaloids are novel protein tyrosine phosphatase 1B inhibitors” (Bioorg Med Chem Lett, 2015)
